The target in experiment [1] is T1, Son of sevenless homolog 1 (Homo sapiens) (UniProt Q07889).
T1 sequence (whole entry): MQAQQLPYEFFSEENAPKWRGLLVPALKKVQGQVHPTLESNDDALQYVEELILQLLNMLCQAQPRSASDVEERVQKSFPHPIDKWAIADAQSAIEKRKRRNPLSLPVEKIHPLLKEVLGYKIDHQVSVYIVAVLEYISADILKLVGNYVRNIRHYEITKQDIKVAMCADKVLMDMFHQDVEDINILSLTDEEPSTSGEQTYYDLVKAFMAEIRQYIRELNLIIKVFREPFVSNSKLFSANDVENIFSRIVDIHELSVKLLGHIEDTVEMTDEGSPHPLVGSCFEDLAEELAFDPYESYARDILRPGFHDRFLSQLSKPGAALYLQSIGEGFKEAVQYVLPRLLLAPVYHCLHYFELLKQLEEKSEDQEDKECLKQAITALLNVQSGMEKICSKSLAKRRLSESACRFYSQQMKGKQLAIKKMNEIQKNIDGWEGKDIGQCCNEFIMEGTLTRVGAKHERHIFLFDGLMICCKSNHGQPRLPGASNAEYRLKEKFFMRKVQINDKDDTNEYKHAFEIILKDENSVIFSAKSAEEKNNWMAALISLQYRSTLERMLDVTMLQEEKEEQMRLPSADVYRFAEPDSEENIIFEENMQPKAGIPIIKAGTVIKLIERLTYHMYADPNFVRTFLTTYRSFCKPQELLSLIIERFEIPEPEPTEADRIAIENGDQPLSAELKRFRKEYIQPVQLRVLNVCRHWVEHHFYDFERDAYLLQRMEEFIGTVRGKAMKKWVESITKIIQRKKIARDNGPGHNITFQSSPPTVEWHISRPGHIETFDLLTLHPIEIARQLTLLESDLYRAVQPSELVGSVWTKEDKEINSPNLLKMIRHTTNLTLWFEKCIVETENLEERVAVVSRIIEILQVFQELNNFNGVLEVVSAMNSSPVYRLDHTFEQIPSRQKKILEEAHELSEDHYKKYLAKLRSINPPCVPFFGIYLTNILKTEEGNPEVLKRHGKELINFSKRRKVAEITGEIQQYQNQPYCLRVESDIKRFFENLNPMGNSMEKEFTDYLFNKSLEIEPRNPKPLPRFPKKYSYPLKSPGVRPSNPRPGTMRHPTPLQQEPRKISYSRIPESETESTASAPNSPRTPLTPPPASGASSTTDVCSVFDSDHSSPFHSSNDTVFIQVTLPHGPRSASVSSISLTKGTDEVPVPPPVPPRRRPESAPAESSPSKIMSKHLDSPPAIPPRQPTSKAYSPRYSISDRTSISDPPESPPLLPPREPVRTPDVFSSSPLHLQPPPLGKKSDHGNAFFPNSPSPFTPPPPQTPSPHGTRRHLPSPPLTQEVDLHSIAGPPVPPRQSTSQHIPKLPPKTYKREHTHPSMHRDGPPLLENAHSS
Description: Activation of SOS1 in human HeLa cells assessed as effect on RAS-GTP levels by measuring […] at 50 uM after 30 mins by active RAS pull-down assay relative to control. The format is cell-based. Summed up: (§1)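 HeLa cells treated for 30 min with compound at concentrations up to 100 μM. RAS-GTP and ERK1/2 phosphorylated at T202/Y204 were detected by blotting and quantified. EGF (50 ng/mL, 5 min) served as the positive control for pathway activation.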

The target in experiment [2] is T1, Son of sevenless homolog 1 (Homo sapiens). The experiment is described as follows: Activation of SOS1 in human HeLa cells assessed as effect on RAS-GTP levels by measuring […] at 6.3 uM after 30 mins by active RAS pull-down assay relative to control. It counts as cell-based. The gist of the method: as §1
For experiment [3] the target is unchanged. The experiment is described as follows: Activation of SOS1 in human HeLa cells assessed as effect on ERK1/2 phosphorylation at T202/Y204 residue by measuring […] at 12.5 uM after 30 mins by Western blot analysis relative to control. It counts as cell-based. Summed up:
as §1
A general note: A western blot detects proteins with antibodies after separation by electrophoresis.

Experiment [4] shares this target. The experiment is described as follows: Activation of SOS1 in human HeLa cells assessed as effect on RAS-GTP levels by measuring […] at 12.5 uM after 30 mins by active RAS pull-down assay relative to control. The format is cell-based. The gist of the method: as §1
The target is the same in experiment [5]. The experiment is described as follows: Activation of SOS1 in human HeLa cells assessed as effect on RAS-GTP levels by measuring […] at 3.1 uM after 30 mins by active RAS pull-down assay relative to control. It counts as cell-based. Summed up: as §1
Experiment [6] has the same target. Description: Activation of SOS1 in human HeLa cells assessed as effect on RAS-GTP levels by measuring […] at 25 uM after 30 mins by active RAS pull-down assay relative to control. The format is cell-based. Summed up: as §1
For experiment [7] the target is unchanged. The experiment is described as follows: Activation of SOS1 in human HeLa cells assessed as effect on ERK1/2 phosphorylation at T202/Y204 residue by measuring […] at 50 uM after 30 mins by Western blot analysis relative to control. It counts as cell-based. The gist of the method: as §1
Experiment [8] shares this target. The experiment is described as follows: Activation of SOS1 in human HeLa cells assessed as effect on RAS-GTP levels by measuring […] at 100 uM after 30 mins by active RAS pull-down assay relative to control. It counts as cell-based. The gist of the method: as §1
The target is the same in experiment [9]. The experiment is described as follows: Activation of SOS1 in human HeLa cells assessed as effect on ERK1/2 phosphorylation at T202/Y204 residue by measuring […] at 3.1 uM after 30 mins by Western blot analysis relative to control. The format is cell-based. Summed up: as §1
For experiment [10] the target is unchanged. The experiment is described as follows: Activation of SOS1 in human HeLa cells assessed as effect on ERK1/2 phosphorylation at T202/Y204 residue by measuring […] at 25 uM after 30 mins by Western blot analysis relative to control. It counts as cell-based. Summed up: as §1
For experiment [11] the target is unchanged. The experiment is described as follows: Activation of SOS1 in human HeLa cells assessed as effect on ERK1/2 phosphorylation at T202/Y204 residue by measuring […] at 6.3 uM after 30 mins by Western blot analysis relative to control. The format is cell-based. The gist of the method:
as §1

For experiment [12] the target is unchanged. The experiment is described as follows: Activation of SOS1 in human HeLa cells assessed as effect on ERK1/2 phosphorylation at T202/Y204 residue by measuring […] at 100 uM after 30 mins by Western blot analysis relative to control.
Experiment [13] has the same target. Description: Biphasic activity at SOS1 in human HeLa cells assessed as reduction in ERK1/2 T202/Y204 phosphorylation at 100 uM measured after 30 mins by Western blot analysis. It counts as cell-based. Summed up: as §1
Experiment [14] has as its target Mitogen-activated protein kinase 3 (Homo sapiens) (UniProt P27361). Description: Inhibition of human ERK1 using myelin basic protein as substrate measured in presence of [gamma33P]ATP.
In experiment [15] the target is Mitogen-activated protein kinase 1 (Homo sapiens) (UniProt P28482). The experiment is described as follows: Inhibition of human ERK2 using myelin basic protein as substrate measured in presence of [gamma33P]ATP.

The structures appear in SMILES notation. The source made the active and inactive calls. The calls are words filed in the database; no cut-off is given here.

Chain of Mitogen-activated protein kinase 3 (Homo sapiens) (P27361 whole entry): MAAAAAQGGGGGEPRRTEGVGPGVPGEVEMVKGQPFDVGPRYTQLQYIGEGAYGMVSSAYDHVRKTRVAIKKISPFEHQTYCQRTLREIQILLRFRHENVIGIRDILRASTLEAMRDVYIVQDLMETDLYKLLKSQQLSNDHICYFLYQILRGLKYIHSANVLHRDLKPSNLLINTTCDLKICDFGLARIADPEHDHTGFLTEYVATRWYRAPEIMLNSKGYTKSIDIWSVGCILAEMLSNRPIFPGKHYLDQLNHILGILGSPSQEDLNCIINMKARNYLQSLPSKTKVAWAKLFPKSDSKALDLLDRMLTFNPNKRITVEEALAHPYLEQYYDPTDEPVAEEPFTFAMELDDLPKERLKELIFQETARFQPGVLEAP
Chain of Mitogen-activated protein kinase 1 (Homo sapiens) (P28482 whole entry): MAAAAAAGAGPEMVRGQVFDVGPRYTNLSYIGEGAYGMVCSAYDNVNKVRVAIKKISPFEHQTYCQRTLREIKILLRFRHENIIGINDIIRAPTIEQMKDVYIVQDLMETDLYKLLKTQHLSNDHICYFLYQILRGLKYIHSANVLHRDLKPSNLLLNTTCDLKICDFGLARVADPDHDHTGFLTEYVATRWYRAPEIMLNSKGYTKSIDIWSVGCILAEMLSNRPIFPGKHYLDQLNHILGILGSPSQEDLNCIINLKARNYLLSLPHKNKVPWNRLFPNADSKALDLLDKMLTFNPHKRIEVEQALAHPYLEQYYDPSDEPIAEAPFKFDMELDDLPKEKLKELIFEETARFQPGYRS

For `C[C@@H](Nc1nc(Nc2ccc(F)c(Cl)c2)nc2c(CCN)cccc12)C1CC1`, the fold change (FC) in [1] is 1.61; in experiment [2], 1.64; in [3], 1.59; in experiment [4] it was 0.97; in experiment [5] it was 1.22; in [6] it was 1.58. Besides, the fold change (FC) in experiment [7] was found to be 1.18; in [8], 1.66; in experiment [9] it was 1.11; in experiment [10] it was 1.87; in experiment [11] it was 1.82; in experiment [12], 0.44.

As for `C[C@@H](Nc1nc(Nc2ccc(F)c(Cl)c2)nc2ccccc12)C1CCC1`, the result in experiment [13] was inactive.

For the molecule `C[C@@H](Nc1nc(Nc2ccc(F)c(Cl)c2)nc2c(CN)cccc12)C1CC1`, the fold change (FC) stood at 1.14 in [1]; 1.39 in experiment [2]; 1.83 in experiment [3]; 0.98 in experiment [4]; 1.15 in experiment [5]; 1.18 in [6]. The fold change (FC) in experiment [7] was determined as 2.43; in experiment [8] it was 1.54; in experiment [9] it was 1.05; in experiment [10], 2.52; in experiment [11], 0.94; in experiment [12] it was 0.59.

For the molecule `Clc1cc(Cl)cc(Nc2nc(NCc3ccco3)c3ccccc3n2)c1`, the result in experiment [13] was inactive.

As for `C[C@@H](Nc1nc(Nc2ccc(F)c(Cl)c2)nc2c(C3=CCNCC3)cccc12)C1CC1`, the fold change (FC) in experiment [1] was 1.56; in experiment [2] it was 1.08; in experiment [3], 1.98; in [4], 1.72; in [5], 1.41; in experiment [6] it was 1.6. The fold change (FC) in experiment [7] is 1.16; in experiment [8], 1.51; in experiment [9] it was 1.43; in experiment [10], 1.98; in experiment [11], 1.29; in [12], 0.58.

On to `CC(C)C[C@@H](Nc1nc(Nc2ccc(F)c(Cl)c2)nc2ccccc12)C1CC1`, for which, in experiment [13], the result was inactive.

`C[C@@H](Nc1nc(Nc2ccc(F)c(Cl)c2)nc2ccccc12)C1CC1`: the inhibition entry in experiment [14] and in experiment [15] was “inactive” throughout. The fold change (FC) in experiment [1] was 1.26; in [2] it was 0.85; in experiment [3], 1.67; in [4], 0.53; in experiment [5], 0.95; in experiment [6], 0.69. Also, the fold change (FC) in experiment [7] was found to be 3.68; in [8], 1.39; in experiment [9], 1.16; in experiment [10] it was 1.61; in experiment [11], 1.03; in [12], 4.01.

For `CC[C@@H](Nc1nc(Nc2ccc(F)c(Cl)c2)nc2ccccc12)C1CCC1`, the outcome in experiment [13] was inactive.

On to `CC[C@H](Nc1nc(Nc2ccc(F)c(Cl)c2)nc2ccccc12)C1CC1`, for which, in experiment [13], the result was inactive.
